Calls of active or inactive are those of the source. The rule behind the calls is not given here.
What was measured:
Mus musculus [1] = experiment: Anticonvulsant activity in albino CF1 mouse assessed as protection against subcutaneous metrazol-induced seizures at 30 mg/kg, ip after 0.5 hrs; format: functional, organism-based; parameters: dose 30 mg/kg
Procedure, shortened: (§1)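 Mice dosed ip at 30, 100 or 300 mg/kg, then tested 0.5 h and 4 h after administration in the MES or scMet test. Protection was recorded as animals protected over animals tested. Neurotoxicity was recorded as motor impairment or sedation, as animals affected over animals tested.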

Mus musculus [2] = experiment: Anticonvulsant activity in albino CF1 mouse assessed as protection against subcutaneous metrazol-induced seizures at 100 mg/kg, ip after 0.5 hrs; format: functional, organism-based; parameters: dose 100 mg/kg; procedure, shortened: as §1
Mus musculus [3] = experiment: Anticonvulsant activity in albino CF1 mouse assessed as protection against subcutaneous metrazol-induced seizures at 300 mg/kg, ip after 0.5 hrs; format: functional, organism-based; parameters: dose 300 mg/kg; procedure, shortened: as §1
Mus musculus [4] = experiment: Anticonvulsant activity in albino CF1 mouse assessed as protection against subcutaneous metrazol-induced seizures at 30 mg/kg, ip after 4 hrs; format: functional, organism-based; parameters: dose 30 mg/kg; procedure, shortened: as §1
Mus musculus [5] = experiment: Anticonvulsant activity in albino CF1 mouse assessed as protection against subcutaneous metrazol-induced seizures at 100 mg/kg, ip after 4 hrs; format: functional, organism-based; parameters: dose 100 mg/kg; procedure, shortened: as §1
Mus musculus [6] = experiment: Anticonvulsant activity in albino CF1 mouse assessed as protection against subcutaneous metrazol-induced seizures at 300 mg/kg, ip after 4 hrs; format: functional, organism-based; parameters: dose 300 mg/kg; procedure, shortened: as §1
Mus musculus [7] = experiment: Anticonvulsant activity in albino CF1 mouse assessed as protection against maximal electroshock-induced seizures at 30 mg/kg, ip after 0.5 hrs; format: functional, organism-based; parameters: dose 30 mg/kg; procedure, shortened: as §1
Mus musculus [8] = experiment: Anticonvulsant activity in albino CF1 mouse assessed as protection against maximal electroshock-induced seizures at 100 mg/kg, ip after 0.5 hrs; format: functional, organism-based; parameters: dose 100 mg/kg; procedure, shortened: as §1
Mus musculus [9] = experiment: Anticonvulsant activity in albino CF1 mouse assessed as protection against maximal electroshock-induced seizures at 300 mg/kg, ip after 0.5 hrs; format: functional, organism-based; parameters: dose 300 mg/kg; procedure, shortened: as §1
Mus musculus [10] = experiment: Anticonvulsant activity in albino CF1 mouse assessed as protection against maximal electroshock-induced seizures at 30 mg/kg, ip after 4 hrs; format: functional, organism-based; parameters: dose 30 mg/kg; procedure, shortened: as §1
Mus musculus [11] = experiment: Anticonvulsant activity in albino CF1 mouse assessed as protection against maximal electroshock-induced seizures at 100 mg/kg, ip after 4 hrs; format: functional, organism-based; parameters: dose 100 mg/kg; procedure, shortened: as §1
Mus musculus [12] = experiment: Anticonvulsant activity in albino CF1 mouse assessed as protection against maximal electroshock-induced seizures at 300 mg/kg, ip after 4 hrs; format: functional, organism-based; parameters: dose 300 mg/kg; procedure, shortened: as §1
Mus musculus [13] = experiment: Neurotoxicity in albino CF1 mouse assessed as minimal motor impairment at 30 mg/kg, ip after 0.5 hrs by rotarod test; format: toxicity, organism-based; parameters: dose 30 mg/kg, route intraperitoneal; details: in vivo; procedure, shortened: as §1
Mus musculus [14] = experiment: Neurotoxicity in albino CF1 mouse assessed as minimal motor impairment at 100 mg/kg, ip after 0.5 hrs by rotarod test; format: toxicity, organism-based; parameters: dose 100 mg/kg, route intraperitoneal; details: in vivo; procedure, shortened: as §1
Mus musculus [15] = experiment: Neurotoxicity in albino CF1 mouse assessed as minimal motor impairment at 300 mg/kg, ip after 0.5 hrs by rotarod test; format: toxicity, organism-based; parameters: dose 300 mg/kg, route intraperitoneal; details: in vivo; procedure, shortened: as §1
Mus musculus [16] = experiment: Neurotoxicity in albino CF1 mouse assessed as minimal motor impairment at 30 mg/kg, ip after 4 hrs by rotarod test; format: toxicity, organism-based; parameters: dose 30 mg/kg, route intraperitoneal; details: in vivo; procedure, shortened: as §1
Mus musculus [17] = experiment: Neurotoxicity in albino CF1 mouse assessed as minimal motor impairment at 100 mg/kg, ip after 4 hrs by rotarod test; format: toxicity, organism-based; parameters: dose 100 mg/kg, route intraperitoneal; details: in vivo; procedure, shortened: as §1
Mus musculus [18] = experiment: Neurotoxicity in albino CF1 mouse assessed as minimal motor impairment at 300 mg/kg, ip after 4 hrs by rotarod test; format: toxicity, organism-based; parameters: dose 300 mg/kg, route intraperitoneal; details: in vivo; procedure, shortened: as §1
Rattus norvegicus [19] = experiment: Anticonvulsant activity in Sprague-Dawley albino rat assessed as protection against maximal electroshock-induced seizures at 30 mg/kg, po after 15 mins; format: functional, organism-based; parameters: dose 30 mg/kg
Procedure, shortened: (§2)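 Rats dosed orally. Anti-MES protection was scored as animals protected over animals tested at each time after dosing. Neurotoxicity was scored as motor impairment or sedation, as animals affected over animals tested.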

Rattus norvegicus [20] = experiment: Anticonvulsant activity in Sprague-Dawley albino rat assessed as protection against maximal electroshock-induced seizures at 30 mg/kg, po after 2 hrs; format: functional, organism-based; parameters: dose 30 mg/kg; procedure, shortened: as §2
Rattus norvegicus [21] = experiment: Anticonvulsant activity in Sprague-Dawley albino rat assessed as protection against maximal electroshock-induced seizures at 30 mg/kg, po after 4 hrs; format: functional, organism-based; parameters: dose 30 mg/kg; procedure, shortened: as §2
Rattus norvegicus [22] = experiment: Neurotoxicity in Sprague-Dawley albino rat assessed as minimal motor impairment at 30 mg/kg, po by rotarod test; format: toxicity, organism-based; parameters: dose 30 mg/kg, route oral; details: in vivo; procedure, shortened: as §2
Rattus norvegicus [23] = experiment: Anticonvulsant activity in Sprague-Dawley albino rat assessed as protection against pilocarpine-induced status epilepticus at 65 mg/kg, ip; format: functional, organism-based; parameters: dose 65 mg/kg
Procedure, shortened: (§3)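 Pilocarpine status epilepticus model in rats. Number and severity of convulsive seizures were observed behaviourally.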

Rattus norvegicus [24] = experiment: Neurotoxicity in pilocarpine-induced status epilepticus Sprague-Dawley albino rat model assessed as minimal motor impairment at 100 mg/kg, ip after 0.25 hr by rotarod test; format: toxicity, organism-based; parameters: dose 100 mg/kg, route intraperitoneal; details: in vivo
Rattus norvegicus [25] = experiment: Neurotoxicity in pilocarpine-induced status epilepticus Sprague-Dawley albino rat model assessed as minimal motor impairment at 300 mg/kg, ip after 0.25 hr by rotarod test; format: toxicity, organism-based; parameters: dose 300 mg/kg, route intraperitoneal; details: in vivo
Procedure, shortened: (§4)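 Rat pilocarpine status epilepticus model: test carbamate given at 0 or 30 min after the first observed Racine stage 3 motor seizure, which marks SE onset. Neurotoxicity was scored within the same model.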

Rattus norvegicus [26] = experiment: Neurotoxicity in pilocarpine-induced status epilepticus Sprague-Dawley albino rat model assessed as minimal motor impairment at 30 mg/kg, ip after 0.25 hr by rotarod test; format: toxicity, organism-based; parameters: dose 30 mg/kg, route intraperitoneal; details: in vivo; procedure, shortened: as §4
Rattus norvegicus [27] = experiment: Neurotoxicity in pilocarpine-induced status epilepticus Sprague-Dawley albino rat model assessed as minimal motor impairment at 100 mg/kg, ip after 0.5 hrs by rotarod test; format: toxicity, organism-based; parameters: dose 100 mg/kg, route intraperitoneal; details: in vivo
Rattus norvegicus [28] = experiment: Neurotoxicity in pilocarpine-induced status epilepticus Sprague-Dawley albino rat model assessed as minimal motor impairment at 300 mg/kg, ip after 0.5 hrs by rotarod test; format: toxicity, organism-based; parameters: dose 300 mg/kg, route intraperitoneal; details: in vivo; procedure, shortened: as §4
Rattus norvegicus [29] = experiment: Neurotoxicity in pilocarpine-induced status epilepticus Sprague-Dawley albino rat model assessed as minimal motor impairment at 30 mg/kg, ip after 0.5 hrs by rotarod test; format: toxicity, organism-based; parameters: dose 30 mg/kg, route intraperitoneal; details: in vivo; procedure, shortened: as §4
Rattus norvegicus [30] = experiment: Neurotoxicity in pilocarpine-induced status epilepticus Sprague-Dawley albino rat model assessed as minimal motor impairment at 100 mg/kg, ip after 1 hr by rotarod test; format: toxicity, organism-based; parameters: dose 100 mg/kg, route intraperitoneal; details: in vivo
Rattus norvegicus [31] = experiment: Neurotoxicity in pilocarpine-induced status epilepticus Sprague-Dawley albino rat model assessed as minimal motor impairment at 300 mg/kg, ip after 1 hr by rotarod test; format: toxicity, organism-based; parameters: dose 300 mg/kg, route intraperitoneal; details: in vivo; procedure, shortened: as §4
Rattus norvegicus [32] = experiment: Neurotoxicity in pilocarpine-induced status epilepticus Sprague-Dawley albino rat model assessed as minimal motor impairment at 30 mg/kg, ip after 1 hr by rotarod test; format: toxicity, organism-based; parameters: dose 30 mg/kg, route intraperitoneal; details: in vivo; procedure, shortened: as §4
Rattus norvegicus [33] = experiment: Neurotoxicity in pilocarpine-induced status epilepticus Sprague-Dawley albino rat model assessed as minimal motor impairment at 100 mg/kg, ip after 2 hrs by rotarod test; format: toxicity, organism-based; parameters: dose 100 mg/kg, route intraperitoneal; details: in vivo
Rattus norvegicus [34] = experiment: Neurotoxicity in pilocarpine-induced status epilepticus Sprague-Dawley albino rat model assessed as minimal motor impairment at 300 mg/kg, ip after 2 hrs by rotarod test; format: toxicity, organism-based; parameters: dose 300 mg/kg, route intraperitoneal; details: in vivo; procedure, shortened: as §4
Rattus norvegicus [35] = experiment: Neurotoxicity in pilocarpine-induced status epilepticus Sprague-Dawley albino rat model assessed as minimal motor impairment at 30 mg/kg, ip after 2 hrs by rotarod test; format: toxicity, organism-based; parameters: dose 30 mg/kg, route intraperitoneal; details: in vivo; procedure, shortened: as §4
Rattus norvegicus [36] = experiment: Neurotoxicity in pilocarpine-induced status epilepticus Sprague-Dawley albino rat model assessed as minimal motor impairment at 100 mg/kg, ip after 4 hrs by rotarod test; format: toxicity, organism-based; parameters: dose 100 mg/kg, route intraperitoneal; details: in vivo
Rattus norvegicus [37] = experiment: Neurotoxicity in pilocarpine-induced status epilepticus Sprague-Dawley albino rat model assessed as minimal motor impairment at 300 mg/kg, ip after 4 hrs by rotarod test; format: toxicity, organism-based; parameters: dose 300 mg/kg, route intraperitoneal; details: in vivo; procedure, shortened: as §4
Rattus norvegicus [38] = experiment: Neurotoxicity in pilocarpine-induced status epilepticus Sprague-Dawley albino rat model assessed as minimal motor impairment at 30 mg/kg, ip after 4 hrs by rotarod test; format: toxicity, organism-based; parameters: dose 30 mg/kg, route intraperitoneal; details: in vivo; procedure, shortened: as §4
Rattus norvegicus [39] = experiment: Anticonvulsant activity in ip dosed Sprague-Dawley albino rat assessed as protection against pilocarpine-induced status epilepticus after 0.5 hrs; format: functional; procedure, shortened: as §3
Rattus norvegicus [40] = experiment: Neurotoxicity in pilocarpine-induced status epilepticus Sprague-Dawley albino rat model assessed as minimal motor impairment at 65 mg/kg, ip after 0.5 hrs by rotarod test; format: toxicity, organism-based; parameters: dose 65 mg/kg, route intraperitoneal; details: in vivo; procedure, shortened: as §4

CCCC(COC(N)=O)C(C)C (racemic)
Activity (Mus musculus [1]): inactive | Activity (Mus musculus [2]): inactive | Activity (Mus musculus [3]): Active | Activity (Mus musculus [4]): inactive | Activity (Mus musculus [5]): inactive | Activity (Mus musculus [6]): inactive | Activity (Mus musculus [7]): inactive | Activity (Mus musculus [8]): Active | Activity (Mus musculus [9]): Active | Activity (Mus musculus [10]): inactive | Activity (Mus musculus [11]): inactive | Activity (Mus musculus [12]): inactive | Activity (Mus musculus [13]): Non-toxic | Activity (Mus musculus [14]): Non-toxic | Activity (Mus musculus [15]): Toxic | Activity (Mus musculus [16]): Non-toxic | Activity (Mus musculus [17]): Non-toxic | Activity (Mus musculus [18]): Non-toxic | Activity (Rattus norvegicus [19]): inactive | Activity (Rattus norvegicus [20]): inactive | Activity (Rattus norvegicus [21]): inactive | Activity (Rattus norvegicus [22]): Non-toxic | Activity (Rattus norvegicus [23]): Active | Activity (Rattus norvegicus [24]): Toxic | Activity (Rattus norvegicus [25]): Toxic | Activity (Rattus norvegicus [26]): Non-toxic | Activity (Rattus norvegicus [27]): Toxic | Activity (Rattus norvegicus [28]): Toxic | Activity (Rattus norvegicus [29]): Non-toxic | Activity (Rattus norvegicus [30]): Toxic | Activity (Rattus norvegicus [31]): Toxic | Activity (Rattus norvegicus [32]): Non-toxic | Activity (Rattus norvegicus [33]): Non-toxic | Activity (Rattus norvegicus [34]): Toxic | Activity (Rattus norvegicus [35]): Non-toxic | Activity (Rattus norvegicus [36]): Non-toxic | Activity (Rattus norvegicus [37]): Toxic | Activity (Rattus norvegicus [38]): Non-toxic | ED50 (Rattus norvegicus [39]): 107 mg/kg | ED97 (Rattus norvegicus [39]): 151 mg/kg | Activity (Rattus norvegicus [40]): Non-toxic

CCC(C)C(COC(N)=O)C(C)C (racemic)
Activity (Mus musculus [1]): inactive | Activity (Mus musculus [2]): Active | Activity (Mus musculus [3]): Active | Activity (Mus musculus [4]): inactive | Activity (Mus musculus [5]): inactive | Activity (Mus musculus [6]): inactive | Activity (Mus musculus [7]): inactive | Activity (Mus musculus [8]): Active | Activity (Mus musculus [9]): Active | Activity (Mus musculus [10]): inactive | Activity (Mus musculus [11]): inactive | Activity (Mus musculus [12]): inactive | Activity (Mus musculus [13]): Non-toxic | Activity (Mus musculus [15]): Toxic | Activity (Mus musculus [16]): Non-toxic | Activity (Mus musculus [17]): Non-toxic | Activity (Mus musculus [18]): Non-toxic | Activity (Rattus norvegicus [23]): Active | Activity (Rattus norvegicus [24]): Toxic | Activity (Rattus norvegicus [26]): Non-toxic | Activity (Rattus norvegicus [27]): Toxic | Activity (Rattus norvegicus [29]): Non-toxic | Activity (Rattus norvegicus [32]): Non-toxic | Activity (Rattus norvegicus [33]): Non-toxic | Activity (Rattus norvegicus [35]): Non-toxic | Activity (Rattus norvegicus [36]): Non-toxic | Activity (Rattus norvegicus [38]): Non-toxic | ED50 (Rattus norvegicus [39]): 114 mg/kg | ED97 (Rattus norvegicus [39]): 199 mg/kg | Activity (Rattus norvegicus [40]): Non-toxic

Source: ChEMBL document CHEMBL2086252, “Syntheses and evaluation of anticonvulsant activity of novel branched alkyl carbamates” (J Med Chem, 2012)
